Reference: ChEMBL document CHEMBL4732044, “Discovery of a promising agent IQZ23 for the treatment of obesity and related metabolic disorders” (Eur J Med Chem, 2020)
Active and inactive are the calls of the source. The rule behind the calls is not given here.

Assays:
Mus musculus = test: Antiobesity activity in high fat diet-induced obese C57BL/6J mouse model assessed as decrease in body weight at 50 mg/kg, ip administered for every other days for 5 weeks; assay type: functional; design: scale not given: the % may be the effect or the level left
3T3-L1 [1] = test: Inhibition of mouse 3T3-L1 cells adipocyte differentiation assessed as reduction in adipogenic cocktail-induced FAS protein expression after 6 days by Western blot analysis; assay type: functional, cell-based; details: time 6.0 day
Method in brief: (§1)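 3T3-L1 preadipocytes were differentiated with cocktail for 3 days, then insulin medium for 3 days, with compound (0.3 or 1 µM) present throughout. Cells were harvested on day 6 and proteins measured by Western blot, with densitometry normalized to actin.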

3T3-L1 [2] = test: Inhibition of mouse 3T3-L1 cells adipocyte differentiation assessed as reduction in adipogenic cocktail-induced PPARgamma mRNA expression at 1 mM after 24 hrs by RT-qPCR analysis; assay type: functional, cell-based
Method in brief: (§2)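 Confluent 3T3-L1 preadipocytes received differentiation cocktail (0.5 mM IBMX, 100 ng/mL dexamethasone, 2 µg/mL insulin) with compound (0.01–1 µM; metformin 1 mM) for 24 h. mRNA was measured by SYBR Green RT-qPCR (30 cycles), normalized to β-actin, with the differentiated control set to 1. N = 4 independent experiments.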

3T3-L1 [3] = test: Inhibition of mouse 3T3-L1 cells adipocyte differentiation assessed as reduction in adipogenic cocktail-induced PPARgamma protein expression after 24 hrs by Western blot analysis; assay type: functional, cell-based
Method in brief: (§3)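 3T3-L1 preadipocytes were exposed to adipogenic cocktail with compound (0.3 or 1 µM) and harvested on day 1. Lysates were resolved by SDS-PAGE, immunoblotted (primary antibody overnight at 4 °C, HRP secondary) and quantified by densitometry normalized to actin.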

3T3-L1 [4] = test: Inhibition of mouse 3T3-L1 cells adipocyte differentiation assessed as reduction in adipogenic cocktail-induced C/EBPdelta mRNA expression at 1 mM after 24 hrs by RT-qPCR analysis; assay type: functional, cell-based; method in brief: as §2
3T3-L1 [5] = test: Inhibition of mouse 3T3-L1 cells adipocyte differentiation assessed as reduction in adipogenic cocktail-induced SCD1 protein expression after 6 days by Western blot analysis; assay type: functional, cell-based; details: time 6.0 day; method in brief: as §1
3T3-L1 [6] = test: Inhibition of mouse 3T3-L1 cells adipocyte differentiation assessed as reduction in adipogenic cocktail-induced SREBP-1c protein expression after 24 hrs by Western blot analysis; assay type: functional, cell-based; method in brief: as §3
3T3-L1 [7] = test: Activation of AMPK pathway in adipogenic cocktail-induced mouse 3T3-L1 cells assessed as increase in phosphorylation AMPKalpha at Thr172 residue after 24 hrs by Western blot analysis; assay type: cell-based; details: filed as activator
Method in brief: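 Confluent 3T3-L1 pre-adipocytes exposed to adipogenic cocktail for 24 h with or without compound (0, 0.01, 0.1, 1 µM); DMSO vehicle. Lysates analysed by SDS-PAGE/Western blot for pAMPKα (Thr-172), normalized to actin, Ctrl set as 1. N = 4 independent experiments.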

C2C12 [8] = test: Activation of AMPK pathway in mouse C2C12 cells assessed as increase in glucose uptake at 1 mM after 6 hrs by 2-NBDG/Hoechst 33342 staining based Confocal microscopic method; assay type: cell-based; details: filed as activator
Method in brief: (§4)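 C2C12 myoblasts kept in DMEM with 10% FBS and 1% penicillin/streptomycin at 37 °C under 5% CO2.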

3T3-L1 [9] = test: Inhibition of mouse 3T3-L1 cells adipocyte differentiation assessed as reduction in adipogenic cocktail-induced ACC protein expression after 6 days by Western blot analysis; assay type: functional, cell-based; details: time 6.0 day; method in brief: as §1
C2C12 [10] = test: Activation of AMPK pathway in mouse C2C12 cells assessed as increase in glucose uptake at 1 mM after 6 hrs in presence of insulin by 2-NBDG/Hoechst 33342 staining based Confocal microscopic method; assay type: cell-based; details: filed as activator; method in brief: as §4
3T3-L1 [11] = test: Lipid lowering activity in mouse 3T3-L1 cells assessed as reduction in adipogenic cocktail-induced triglyceride levels […] incubated for 6 days by GPO-POD assay relative to control; assay type: functional; design: scale not given: the % may be the effect or the level left; details: time 6 day
3T3-L1 [12] = test: Inhibition of mouse 3T3-L1 cells adipocyte differentiation assessed as reduction in adipogenic cocktail-induced C/EBPbeta mRNA expression at 1 mM after 24 hrs by RT-qPCR analysis; assay type: functional, cell-based; method in brief: as §2
3T3-L1 [13] = test: Inhibition of mouse 3T3-L1 cells adipocyte differentiation assessed as reduction in adipogenic cocktail-induced C/EBPalpha mRNA expression at 1 mM after 24 hrs by RT-qPCR analysis; assay type: functional, cell-based; method in brief: as §2
3T3-L1 [14] = test: Inhibition of mouse 3T3-L1 cells adipocyte differentiation assessed as reduction in adipogenic cocktail-induced C/EBPalpha protein expression after 24 hrs by Western blot analysis; assay type: functional, cell-based; method in brief: as §3

Row | Structure (SMILES) | Activity (Mus musculus) [%] | inhibition (3T3-L1 [1]) | inhibition (3T3-L1 [2]) | inhibition (3T3-L1 [3]) | inhibition (3T3-L1 [4]) | inhibition (3T3-L1 [5]) | inhibition (3T3-L1 [6]) | Activity (3T3-L1 [7]) | Activity (C2C12 [8]) | inhibition (3T3-L1 [9]) | Activity (C2C12 [10]) | Activity (3T3-L1 [11]) [%] | inhibition (3T3-L1 [12]) | inhibition (3T3-L1 [13]) | inhibition (3T3-L1 [14])
1 | O=Cc1c(-c2nc3ccccc3c(=O)[nH]2)[nH]c2ccccc12 | 14.6 |  |  |  |  |  |  |  |  |  |  |  |  |  | 
2 | CN(C)C(=N)NC(=N)N [METFORMIN] |  | Active | Active | Active | Active | Active | Active | Active | Active | Active | Active | 60.3 | Active | Active | Active
